In ChEMBL document CHEMBL2346575, “Potential CRF1R PET imaging agents: 1-fluoroalkylsubstituted 5-halo-3-(arylamino)pyrazin-2(1H)-ones” (Bioorg Med Chem Lett, 2013):

Tests used:
[1] = tested on: Cortex; assay: Drug uptake in rat cortex after 30 mins; format: ADME, tissue-based; conditions: in vivo, 0.5 h
[2] = tested on: Cerebellum; assay: Drug uptake in rat cerebellum after 30 mins; format: ADME, tissue-based; conditions: in vivo, 0.5 h
[3] = Metabolic stability in baboon after 9 mins; format: ADME, organism-based, Papio; conditions: in vivo, read-out: Stability
[4] = Lipophilicity, log D of the compound in octanol-phosphate buffer at pH 7.4 after 30 to 40 mins by shake flask method; format: physicochemical
How it was run: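 Phosphate buffer (25 mM, pH ~7.4) and octanol were pre-saturated overnight. Sample (1.0 mg) in 1 mL octanol added to 50 mL octanol-saturated buffer, shaken hard 30–40 min, then left until the layers separated. Each phase analyzed twice by HPLC.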

[5] = molecular target: T1, Corticotropin-releasing factor receptor 1 (Rattus norvegicus, UniProt P35353); assay: Displacement of [125I]-o-CRF from CRF1 receptor in rat frontal cortex homogenate after 2 hrs by gamma counting; format: tissue-based
T1 sequence (P35353 whole entry): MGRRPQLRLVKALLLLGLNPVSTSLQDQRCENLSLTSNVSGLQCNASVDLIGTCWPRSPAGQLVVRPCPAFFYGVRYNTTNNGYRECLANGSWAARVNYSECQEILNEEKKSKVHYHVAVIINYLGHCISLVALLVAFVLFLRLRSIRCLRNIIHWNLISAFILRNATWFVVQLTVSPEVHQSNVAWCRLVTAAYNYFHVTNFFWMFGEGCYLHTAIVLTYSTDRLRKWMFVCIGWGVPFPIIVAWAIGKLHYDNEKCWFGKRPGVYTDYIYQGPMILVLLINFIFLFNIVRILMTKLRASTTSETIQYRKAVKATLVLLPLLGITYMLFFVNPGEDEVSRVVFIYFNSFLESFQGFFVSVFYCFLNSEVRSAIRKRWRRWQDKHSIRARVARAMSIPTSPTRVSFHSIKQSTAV
How it was run: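 Rat frontal cortex, thawed in 50 mM HEPES (pH 7.0 at 23 °C) with 10 mM MgCl2, 2 mM EGTA and protease inhibitors, then homogenized, spun twice at 32,000×g for 30 min and stored at -70 °C. Membranes (25 µg/well) incubated with 150 pM 125I-o-CRF and test drug, 2 h at 21 °C. Filtered on PEI-treated GF/B, washed with cold PBS/0.01% Triton X-100. Nonspecific binding with 1 µM DMP696.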

[6] = Metabolic stability in baboon after 13 mins; format: ADME, organism-based, Papio; conditions: in vivo, read-out: Stability
[7] = Drug uptake in rat pituitary gland; format: ADME, tissue-based; conditions: in vivo

SMILES: COCCN(CCOC)c1nc(C)nc2c(-c3ccc([76Br])cc3Cl)c(C)nn12
- Drug uptake [1]: 0.32 % ID/g
- Drug uptake [2]: 0.29 % ID/g

SMILES: CCCN(CCC)c1cc(C)nc2c(-c3ccc(N(C)[11CH3])nc3)c(C)nn12
- remaining at 0.15 h [3]: 50%

SMILES: COc1cc(C)c(Nc2nc(Cl)cn([C@@H](COCCF)C3CC3)c2=O)cc1C
- logD [4]: 4.6
- IC50 [5]: 0.46 nM

SMILES: COc1cc(Cl)c(Nc2nc(Cl)cn([C@@H](COCCF)C3CC3)c2=O)c(Cl)c1
- logD [4]: 4
- IC50 [5]: 0.6 nM

SMILES: COc1cc(Cl)c(Nc2nc(Br)cn([C@@H](COCCF)C3CC3)c2=O)c(Cl)c1
- logD [4]: 4.1
- IC50 [5]: 0.46 nM

SMILES: COc1cc(Cl)c(Nc2nc(C#N)cn([C@@H](COCCF)C3CC3)c2=O)c(Cl)c1
- logD [4]: 3.4
- IC50 [5]: 7.7 nM

SMILES: COc1nc(Cl)nc(C)c1Nc1nc(Cl)cn([C@@H](COCCF)C2CC2)c1=O
- logD [4]: 3.3
- IC50 [5]: 19 nM

SMILES: COc1nc(Cl)nc(C)c1Nc1nc(Br)cn([C@@H](COCCF)C2CC2)c1=O
- logD [4]: 3.4
- IC50 [5]: 14 nM

SMILES: Cc1cc(C#N)cc(Cl)c1Nc1nc(Cl)cn([C@@H](COCCF)C2CC2)c1=O
- logD [4]: 3.7
- IC50 [5]: 4.5 nM

SMILES: Cc1cc(C#N)cc(C)c1Nc1nc(Cl)cn([C@@H](COCCF)C2CC2)c1=O
- logD [4]: 3.4
- IC50 [5]: 7.4 nM

SMILES: N#Cc1cc(Cl)c(Nc2nc(Cl)cn([C@@H](COCCF)C3CC3)c2=O)c(Cl)c1
- logD [4]: 3.6
- IC50 [5]: 5 nM

SMILES: COc1cc(Cl)c2c(c1)CCN2c1nc(Cl)cn([C@@H](COCCF)C2CC2)c1=O
- logD [4]: 4
- IC50 [5]: 3.2 nM

SMILES: N#Cc1cc(F)c(Nc2nc(Cl)cn([C@@H](COCCF)C3CC3)c2=O)cc1F
- logD [4]: 4.6
- IC50 [5]: > 1000 nM

SMILES: COc1cc(C)c(Nc2nc(Cl)cn([C@@H](CF)C3CC3)c2=O)cc1C
- logD [4]: 4.5
- IC50 [5]: 1.1 nM

SMILES: COc1cc(C)c(Nc2nc(C)cn([C@@H](CF)C3CC3)c2=O)cc1C
- logD [4]: 4.2
- IC50 [5]: 0.61 nM

SMILES: COc1nc(C)c(Nc2nc(C)cn([C@@H](CF)C3CC3)c2=O)cc1C
- logD [4]: 4.1
- IC50 [5]: 4.7 nM

SMILES: COc1nc(C)c(Nc2nc(Cl)cn(C(CCF)C3CC3)c2=O)c(OC)n1 (racemic)
- logD [4]: 2.9
- IC50 [5]: 53 nM

SMILES: COCCN(CCO[11CH3])c1cc(C)nc2c(-c3ccc(N(C)C)nc3)c(C)nn12 [[11C]DMP696]
- remaining at 13 min [6]: 50%

SMILES: CCN(CCCC[18F])c1nc(C)nc2c1c(C)cn2-c1c(C)cc(C)cc1C [[18F]FBPPA]
- Drug uptake [7]: 5.59%
